The values that follow come from ChEMBL document CHEMBL2321703, “Identification of novel D-amino acid oxidase inhibitors by in silico screening and their functional characterization in vitro” (J Med Chem, 2013).

In general, pIC50 refers to the negative decadic logarithm of the IC50, by convention in mol/L. Usually pKi stands for the Ki on a negative log10 scale, so that one unit is a factor of ten.

Assay [1] deals with T1, D-amino-acid oxidase (Homo sapiens, UniProt P14920). Nature of the assay: Inhibition of human recombinant N-terminal His-tagged DAO expressed in Escherichia coli BL21(DE3) using D-alanine as substrate assessed as residual activity at 10000 uM by colorimetric assay relative to control. A digest of the protocol:
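Purified enzyme (0.23–4.2 μg) in air-saturated 40 mM sodium pyrophosphate pH 8.3, 23 U catalase, 60 μM FAD, 10 mM D-amino acid substrate, with compound; 37 °C, 10 min; stopped with trichloroacetic acid. 2-Oxo acid reacted with 2,4-dinitrophenylhydrazine, A445 read against substrate-free blank.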
Target sequence in this assay (P14920 whole entry, looked up): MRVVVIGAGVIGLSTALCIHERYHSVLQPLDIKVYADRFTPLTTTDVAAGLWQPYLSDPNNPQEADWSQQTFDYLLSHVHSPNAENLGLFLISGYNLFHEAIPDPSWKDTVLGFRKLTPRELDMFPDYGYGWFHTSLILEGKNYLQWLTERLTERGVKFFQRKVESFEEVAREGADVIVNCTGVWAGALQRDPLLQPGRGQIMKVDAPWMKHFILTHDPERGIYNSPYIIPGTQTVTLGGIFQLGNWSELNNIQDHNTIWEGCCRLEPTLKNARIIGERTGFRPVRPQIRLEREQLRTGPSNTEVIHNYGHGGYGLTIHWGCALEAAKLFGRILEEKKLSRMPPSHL

Assay [2] deals with T2, Serine racemase (Homo sapiens) (UniProt Q9GZT4).
T2 sequence (whole entry): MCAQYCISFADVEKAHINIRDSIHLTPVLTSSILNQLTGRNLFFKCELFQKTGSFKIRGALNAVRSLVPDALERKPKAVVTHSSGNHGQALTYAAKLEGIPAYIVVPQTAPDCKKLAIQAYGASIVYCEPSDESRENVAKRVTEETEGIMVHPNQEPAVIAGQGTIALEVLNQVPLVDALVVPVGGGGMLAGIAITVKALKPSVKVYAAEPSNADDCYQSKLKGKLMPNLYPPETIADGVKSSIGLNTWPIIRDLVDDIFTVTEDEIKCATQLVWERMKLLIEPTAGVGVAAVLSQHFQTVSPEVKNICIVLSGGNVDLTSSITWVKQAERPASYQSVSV
As to the kind of experiment: (§1) Inhibition of human recombinant N-terminal His-tagged serine racemase expressed in Escherichia coli BL21(DE3) using L-serine as substrate after 10 mins by fluorescence assay. The essentials:
(§2)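 Purified enzyme (30 μg) in 40 mM Tris-HCl pH 8.0, 60 μM pyridoxal phosphate, 1 mM MgCl2, ATP, 1 mM dithiothreitol, 10 mM L-Ser, with compound; 37 °C, 10 min; methanol stop. D-Ser quantified by OPA/Boc-L-cysteine derivatization and reversed-phase HPLC fluorescence (ex 344, em 443 nm).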

The target of another assay is T3, Serine racemase (Homo sapiens, UniProt Q9GZT4).
T3 sequence (Q9GZT4 whole entry): T2 sequence (whole entry)
The assay is described as §1. The essentials: as §2

The target in assay [3] is T1, D-amino-acid oxidase. Nature of the assay: Inhibition of human recombinant N-terminal His-tagged DAO expressed in Escherichia coli BL21(DE3) using D-alanine as substrate by colorimetric assay.
Assay [4] addresses T1, D-amino-acid oxidase. Nature of the assay: Inhibition of human recombinant N-terminal His-tagged DAO expressed in Escherichia coli BL21(DE3) using D-serine as substrate by colorimetric assay.
The target of assay [5] is T4, D-aspartate oxidase (Homo sapiens) (UniProt Q99489).
T4 sequence (whole entry): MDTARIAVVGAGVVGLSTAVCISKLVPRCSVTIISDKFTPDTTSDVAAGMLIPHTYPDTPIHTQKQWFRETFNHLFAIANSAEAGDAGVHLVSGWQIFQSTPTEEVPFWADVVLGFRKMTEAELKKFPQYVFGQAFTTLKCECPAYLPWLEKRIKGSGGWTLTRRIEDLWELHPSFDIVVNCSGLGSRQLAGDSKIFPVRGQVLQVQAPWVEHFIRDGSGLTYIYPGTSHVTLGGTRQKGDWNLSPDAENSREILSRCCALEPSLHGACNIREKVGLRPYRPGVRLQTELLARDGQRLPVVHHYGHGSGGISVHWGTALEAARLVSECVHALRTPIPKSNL
As to the kind of experiment: (§3) Inhibition of human recombinant N-terminal His-tagged DDO expressed in Escherichia coli BL21(DE3) using D-aspartate as substrate by colorimetric assay. The essentials:
(§4)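 Purified enzyme (0.23–4.2 μg) with 10 mM D-Asp in air-saturated 40 mM sodium pyrophosphate pH 8.3, 23 U catalase, 60 μM FAD; 37 °C, 10 min; trichloroacetic acid stop; 2-oxo acid measured as 2,4-dinitrophenylhydrazone at A445.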

In another assay the target is T5, D-aspartate oxidase (Homo sapiens, UniProt Q99489).
T5 sequence (Q99489 whole entry): T4 sequence (whole entry)
The assay is described as §3. The essentials: as §4

The test system of assay [6] is D-amino-acid oxidase (Homo sapiens), P14920 [Y224A]. Nature of the assay: (§5) Inhibition of human recombinant N-terminal His-tagged DAO Y224A mutant expressed in Escherichia coli BL21(DE3) using D-alanine as substrate after 10 mins by Lineweaver-Burk plot analysis.
Sequence of D-amino-acid oxidase (Homo sapiens), P14920 [Y224A] (P14920 whole entry Y224A): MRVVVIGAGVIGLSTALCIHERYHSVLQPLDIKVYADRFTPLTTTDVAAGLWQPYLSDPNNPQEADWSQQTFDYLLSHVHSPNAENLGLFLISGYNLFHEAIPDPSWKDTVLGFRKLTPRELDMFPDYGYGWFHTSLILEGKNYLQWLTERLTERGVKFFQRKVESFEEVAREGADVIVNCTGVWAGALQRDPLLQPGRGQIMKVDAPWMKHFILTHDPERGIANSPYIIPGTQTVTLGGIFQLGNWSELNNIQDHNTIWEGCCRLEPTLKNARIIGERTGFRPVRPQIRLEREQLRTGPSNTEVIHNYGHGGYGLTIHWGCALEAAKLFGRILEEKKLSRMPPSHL
For assay [7], the target named is D-amino-acid oxidase (Homo sapiens, UniProt P14920, Y224A). Described as §5.
Sequence of D-amino-acid oxidase (Homo sapiens, UniProt P14920, Y224A) (P14920 whole entry Y224A): as above
Assay [8] concerns D-amino-acid oxidase (Homo sapiens), P14920 [Y224F]. Nature of the assay: (§6) Inhibition of human recombinant N-terminal His-tagged DAO Y224F mutant expressed in Escherichia coli BL21(DE3) using D-alanine as substrate after 10 mins by Lineweaver-Burk plot analysis.
Sequence of D-amino-acid oxidase (Homo sapiens), P14920 [Y224F] (P14920 whole entry Y224F): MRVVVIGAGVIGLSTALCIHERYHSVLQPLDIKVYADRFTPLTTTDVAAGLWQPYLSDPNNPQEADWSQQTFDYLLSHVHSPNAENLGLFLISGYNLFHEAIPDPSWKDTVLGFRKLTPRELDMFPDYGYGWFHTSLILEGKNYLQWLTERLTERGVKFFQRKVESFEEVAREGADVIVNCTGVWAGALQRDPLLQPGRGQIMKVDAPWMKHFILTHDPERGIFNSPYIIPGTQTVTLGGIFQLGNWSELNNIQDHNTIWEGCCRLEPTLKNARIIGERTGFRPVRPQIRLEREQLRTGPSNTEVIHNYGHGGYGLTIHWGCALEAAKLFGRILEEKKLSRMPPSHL
For assay [9], the target named is D-amino-acid oxidase (Homo sapiens, UniProt P14920, Y224F). The assay is described as §6.
Sequence of D-amino-acid oxidase (Homo sapiens, UniProt P14920, Y224F) (P14920 whole entry Y224F): as above
Assay [10] deals with T1, D-amino-acid oxidase. Nature of the assay: Competitive inhibition of human recombinant N-terminal His-tagged DAO expressed in Escherichia coli BL21(DE3) using D-alanine as substrate by Lineweaver-Burk plot analysis. The essentials: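 Purified N-terminal His-tagged human DAO from E. coli BL21(DE3)pLysS. Colorimetric 2-oxo acid assay in air-saturated 40 mM sodium pyrophosphate pH 8.3 with catalase, 60 μM FAD and 0.5–40 mM D-Ala, 37 °C for 10 min. Stopped with TCA, derivatized with 2,4-dinitrophenylhydrazine, read at A445. Lineweaver–Burk plots; Ki confirmed by slope replot against inhibitor concentration. Three independent experiments.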
Target sequence in this assay (P14920 whole entry, looked up): as the sequence (P14920 whole entry, looked up) above

Assay [11] addresses T1, D-amino-acid oxidase. As to the kind of experiment: Binding affinity to human recombinant N-terminal His-tagged DAO expressed in Escherichia coli BL21(DE3) at 40 uM after 2 to 30 mins by absorption spectra analysis. The note with it: 200 uM, in the assay text read “at 200 uM” for “at 40 uM”. A digest of the protocol:
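Purified enzyme at 1.7 μg/μL in 10 mM sodium pyrophosphate pH 8.3 with 2 mM EDTA, 5 mM 2-mercaptoethanol, 10% (v/v) glycerol; wavelength scans at 25 °C before and after compound addition (final 40 μM or 200 μM depending on compound), recorded at indicated times; binding inferred from perturbation of the absorption spectrum.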
Target sequence in this assay (P14920 whole entry, looked up): as above

For assay [12], the target named is T1, D-amino-acid oxidase.
Target sequence in this assay (P14920 whole entry): as the sequence (P14920 whole entry, looked up) above
Assay [13] concerns the target T1, D-amino-acid oxidase. Nature of the assay: Inhibition of human recombinant N-terminal His-tagged DAO expressed in Escherichia coli BL21(DE3) using D-alanine as substrate by Lineweaver-Burk plot analysis.
Target sequence in this assay (P14920 whole entry): as the sequence (P14920 whole entry, looked up) above
In assay [14] the test system is HEK293. As to the kind of experiment: Effect on L-alanine level in G418-resistant HEK293 cells at 17 uM by HPLC analysis relative to vehicle-treated control. In kind it is functional, cell-based. The note with it: Homo sapiens. The essentials:
(§7)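 293/NEO (empty-vector, G418-selected) or 293.HA-hDAO-24 (stable N-terminal HA-tagged human DAO) cells, 1 × 10^6 seeded, maintained in DMEM/10% FBS/800 μg/mL G418; next day fresh medium, compound or vehicle (5% DMSO solution) for 30 min, then 17 mM D-Ala for 24 h. Methanol extraction; D-/L-Ala by OPA/NAC derivatization HPLC with fluorescence; mean ± SD of three assays; Dunnett test vs vehicle.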

The test system of assay [15] is HEK293/NEO. Nature of the assay: Effect on L-alanine level in G418-resistant HEK293/NEO cells at 17 uM by HPLC analysis relative to vehicle-treated control. The assay is classed as functional, cell-based. The following applies: Homo sapiens. A digest of the protocol: as §7
The target of assay [16] is T1, D-amino-acid oxidase. The following applies: HEK293/NEO, 17 uM.
Target sequence in this assay (P14920 whole entry, looked up): as above
In assay [17] the target is T1, D-amino-acid oxidase. Nature of the assay: Inhibition of human recombinant DAO expressed in G418-resistant HEK293/NEO cells assessed as effect on D-alanine level at 83 uM incubated for 30 mins prior to D-alanine addition measured after 24 hrs by HPLC analysis relative to vehicle-treated control. In kind it is cell-based. The essentials: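 HEK293 cells stably carrying HA-tagged human DAO (clone 293.HA-hDAO-24) or empty vector (293/NEO), seeded at 1 × 10^6. Next day, fresh medium and 83 μM compound or vehicle (5% DMSO solution) for 30 min, then 17 mM D-Ala for 24 h. Cells methanol-extracted; D-/L-Ala by OPA/NAC-derivatized HPLC. Three independent assays, Dunnett test vs vehicle.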
Target sequence in this assay (P14920 whole entry, looked up): as above

Assay [18] concerns HEK293. As to the kind of experiment: Effect on L-alanine level in G418-resistant HEK293 cells at 83 uM by HPLC analysis relative to vehicle-treated control. The note with it: Homo sapiens. The assay is classed as functional, cell-based. The essentials:
as §7

In assay [19] the test system is HEK293/NEO. As to the kind of experiment: Effect on L-alanine level in G418-resistant HEK293/NEO cells at 83 uM by HPLC analysis relative to vehicle-treated control. The assay is classed as functional, cell-based. The following applies: Homo sapiens. The essentials:
as §7

In assay [20] the target is T1, D-amino-acid oxidase. The note with it: HEK293, 83 uM.
Target sequence in this assay (P14920 whole entry, looked up): as above
Assay [21] deals with T1, D-amino-acid oxidase. Nature of the assay: Binding affinity to human recombinant N-terminal His-tagged DAO expressed in Escherichia coli BL21(DE3) at 200 uM after 2 to 30 mins by absorption spectra analysis.

pIC50, pKi: −log10 of the molar value. The source made the active and inactive calls. The calls are words filed in the database; no cut-off is given here.

Regarding `CCCc1sc(C(=O)O)cc1CC`, at D-amino-acid oxidase [1], the Activity amounted to 67.1%. Besides, the inhibition result (in assay [2]; at D-amino-acid oxidase [3]; in assay [5]) was “Dose-dependent effect” each time. Further, the pIC50 is below 2.00 on Serine racemase, below 2.00 at D-amino-acid oxidase [3], 2.10 on D-amino-acid oxidase [4] and below 2.00 at D-aspartate oxidase.

On to `O=C(O)c1ccccc1` [BENZOIC ACID], for which the inhibition entry (in assay [6]; in assay [8]; at D-amino-acid oxidase [4]) was “Dose-dependent effect” throughout. The pKi at D-amino-acid oxidase [7] is 4.43; on D-amino-acid oxidase [9] it was 4.27; at D-amino-acid oxidase [12] it was 5.15; at D-amino-acid oxidase [13], 4.96. The inhibition result on D-amino-acid oxidase [10] was “Active”. For the same compound, the outcome on D-amino-acid oxidase [11] was Active. The pIC50 on Serine racemase was below 2.00; at D-amino-acid oxidase [3] it was 4.18; on D-amino-acid oxidase [4] it was 4.33; at D-aspartate oxidase, below 2.00.

As to `O=C(O)c1cc2occc2[nH]1`, the outcome with HEK293 [14] and with HEK293/NEO [15] was inactive. In addition, the inhibition result (in [6]; in [8]; on D-amino-acid oxidase [4]) was “Dose-dependent effect” throughout. Moreover, the inhibition result on D-amino-acid oxidase [10] was “Active”. For the same compound, the pIC50 at Serine racemase and on D-aspartate oxidase was below 4.00 throughout. Also, the inhibition result on D-amino-acid oxidase [16] is “inactive”.

With `O=c1oc2ccccc2cc1O` [3-HYDROXYCOUMARIN], the inhibition result at D-amino-acid oxidase [17] was “inactive”. Moreover, the result with HEK293 [14], in the assay with HEK293/NEO [15], in the assay with HEK293 [18] and with HEK293/NEO [19] was inactive. The inhibition result (in assay [6]; in assay [8]; in assay [2]; on D-amino-acid oxidase [3]; at D-amino-acid oxidase [4]; in assay [5]) was “Dose-dependent effect” in each case. Moreover, the pKi on D-amino-acid oxidase [7] was 5.43; on D-amino-acid oxidase [9], 6.58; at D-amino-acid oxidase [13] it was 6.81. For the same compound, the inhibition entry on D-amino-acid oxidase [10] and at D-amino-acid oxidase [20] was “Active” throughout. The pIC50 on Serine racemase was below 2.00; on D-amino-acid oxidase [3], 6.03; on D-amino-acid oxidase [4], 6.36; on D-aspartate oxidase, 2.12. Also, the result at D-amino-acid oxidase [21] was Active.

`O=C(O)/C=C/c1cccc(O)c1`: at D-amino-acid oxidase [1], the Activity stood at 51.5%. Further, the inhibition result (in assay [2]; on D-amino-acid oxidase [3]; at D-amino-acid oxidase [4]; in assay [5]) was “Dose-dependent effect” each time. Further, the pIC50 is 2.08 at Serine racemase, below 2.00 on D-amino-acid oxidase [3], 2.20 at D-amino-acid oxidase [4] and below 2.00 on D-aspartate oxidase.
